Measurements: ChEMBL document CHEMBL1126177, “Synthesis and biological evaluation of N alpha-(5-deaza-5,6,7,8-tetrahydropteroyl)-L-ornithine” (J Med Chem, 1992)
Values belong to the molecule of their own block, whether it stands above or below them.

Assays:
MCF7 [1] = experiment: In vitro effect on tetrahydrofolate (THF) in MCF-7 cells at 100 uM(control= 1.0); Folate pools; format: functional, Homo sapiens
MCF7 [2] = experiment: In vitro effect on 5-methyltetrahydrofolate (5-CH3-THF) in MCF-7 cells at 50 uM(control=0.7); Folate pools; format: functional, Homo sapiens
MCF7 [3] = experiment: In vitro effect on 5-formyltetrahydrofolate (5-CHO-THF) in MCF-7 cells at 100 uM (control= 0.1); Folate pools; format: functional, Homo sapiens
MCF7 [4] = experiment: In vitro effect on total folates in MCF-7 cells at 50 uM (control= 4.0); Folate pools; format: functional, Homo sapiens
MCF7 [5] = experiment: In vitro effect on folic acid (FA) in MCF-7 cells at 100 uM (control= 0.0); Folate pools; format: functional, Homo sapiens
[6] = target: Bifunctional purine biosynthesis protein ATIC (Homo sapiens) (UniProt P31939); experiment: Compound was evaluated for the inhibition of 5-aminoimidazole-4-carboxamide ribonucleotide transformylase obtained from human at 100 uM
Summary of the method: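 AICAR transformylase partially purified from human MOLT-4 cells by a modified literature procedure. Activity was followed with a continuous spectrophotometric assay.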

MCF7 [7] = experiment: In vitro effect on 10-formyltetrahydrofolate (10-CHO-THF) in MCF-7 cells at 50 uM (control= 1.7); Folate pools; format: functional, Homo sapiens
Dihydrofolate reductase = target: T1, Dihydrofolate reductase (Homo sapiens, UniProt P00374); experiment: Compound was evaluated for the inhibition of dihydrofolate reductase obtained from human; conditions: read-out: I50
T1 sequence (P00374 whole entry): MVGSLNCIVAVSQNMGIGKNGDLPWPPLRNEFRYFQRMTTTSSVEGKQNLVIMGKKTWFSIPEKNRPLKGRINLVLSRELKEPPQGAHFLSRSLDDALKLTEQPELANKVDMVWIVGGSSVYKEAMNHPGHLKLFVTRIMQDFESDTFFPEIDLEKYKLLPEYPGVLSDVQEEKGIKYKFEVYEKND

MCF7 [8] = experiment: In vitro effect on 10-formyldihydrofolate (10-CHO-DHF) in MCF-7 cells at 50 uM (control= 0.2); Folate pools; format: functional, Homo sapiens
MCF7 [9] = experiment: In vitro effect on tetrahydrofolate (THF) in MCF-7 cells at 50 uM (control=1.0); Folate pools; format: functional, Homo sapiens
MCF7 [10] = experiment: In vitro effect on 10-formylfolic acid (10-CHO-FA) in MCF-7 cells at 100 uM(control= 0.1); Folate pools; format: functional, Homo sapiens
Thymidylate synthase = Thymidylate synthase (Homo sapiens, UniProt P04818); experiment: Compound was evaluated for the inhibition of thymidylate synthase obtained from human; conditions: read-out: I50
Summary of the method: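 Human thymidylate synthase came from an SV40-transformed fibroblast line, cloned and expressed in E. coli, and purified to homogeneity by affinity chromatography. Activity was measured by the ³H-release method.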

MCF7 [11] = experiment: In vitro effect on 5-formyltetrahydrofolate (5-CHO-THF) in MCF-7 cells at 50 uM(control=0.1); Folate pools; format: functional, Homo sapiens
MCF7 [12] = experiment: In vitro effect on 10-formylfolic acid (10-CHO-FA) in MCF-7 cells at 50 uM(control= 0.1); Folate pools; format: functional, Homo sapiens
MCF7 [13] = experiment: In vitro effect on total folates in MCF-7 cells at 100 uM(control= 4.0); Folate pools; format: functional, Homo sapiens
MCF7 [14] = experiment: In vitro effect on dihydrofolate (DHF) in MCF-7 cells at 100 uM (control= 0.2); Folate pools; format: functional, Homo sapiens
MCF7 [15] = experiment: In vitro effect on 5-methyltetrahydrofolate (5-CH3-THF) in MCF-7 cells at 100 uM (control= 0.7); Folate pools; format: functional, Homo sapiens
MCF7 [16] = experiment: In vitro effect on 10-formyltetrahydrofolate (10-CHO-THF) in MCF-7 cells at 100 uM (control= 1.7); Folate pools; format: functional, Homo sapiens
MCF7 [17] = experiment: In vitro effect on dihydrofolate (DHF) in MCF-7 cells at 50 uM (control=0.2); Folate pools; format: functional, Homo sapiens
MCF7 [18] = experiment: In vitro effect on folic acid (FA) in MCF-7 cells at 50 uM (control= 0.0); Folate pools; format: functional, Homo sapiens
MCF7 [19] = experiment: In vitro effect on 10-formyldihydrofolate (10-CHO-DHF) in MCF-7 cells at 100 uM (control= 0.2); Folate pools; format: functional, Homo sapiens
MCF7 [20] = experiment: In vitro effect on 5-formyltetrahydrofolate (5-CHO-THF) in MCF-7 cells at 1 uM(control= 0.1); Folate pools; format: functional, Homo sapiens
MCF7 [21] = experiment: In vitro effect on 5-methyltetrahydrofolate (5-CH3-THF) in MCF-7 cells at 1 uM(control= 0.7); Folate pools; format: functional, Homo sapiens
MCF7 [22] = experiment: In vitro effect on folic acid (FA) in MCF-7 cells at 1 uM(control= 0.0); Folate pools; format: functional, Homo sapiens
MCF7 [23] = experiment: In vitro effect on tetrahydrofolate (THF) in MCF-7 cells at 1 uM(control= 1.0); Folate pools; format: functional, Homo sapiens
MCF7 [24] = experiment: In vitro effect on 10-formylfolic acid (10-CHO-FA) in MCF-7 cells at 1 uM(control= 0.1); Folate pools; format: functional, Homo sapiens
MCF7 [25] = experiment: In vitro effect on total folates in MCF-7 cells at 1 uM(control= 4.0); Folate pools; format: functional, Homo sapiens
MCF7 [26] = experiment: In vitro effect on 10-formyltetrahydrofolate (10-CHO-THF) in MCF-7 cells at 1 uM(control= 1.7); Folate pools; format: functional, Homo sapiens
MCF7 [27] = experiment: In vitro effect on dihydrofolate (DHF) in MCF-7 cells at 1 uM(control= 0.2); Folate pools; format: functional, Homo sapiens
MCF7 [28] = experiment: In vitro effect on 10-formyldihydrofolate (10-CHO-DHF) in MCF-7 cells at 1 uM(control= 0.2); Folate pools; format: functional, Homo sapiens

Thymidylate synthase, sequence (P04818 whole entry): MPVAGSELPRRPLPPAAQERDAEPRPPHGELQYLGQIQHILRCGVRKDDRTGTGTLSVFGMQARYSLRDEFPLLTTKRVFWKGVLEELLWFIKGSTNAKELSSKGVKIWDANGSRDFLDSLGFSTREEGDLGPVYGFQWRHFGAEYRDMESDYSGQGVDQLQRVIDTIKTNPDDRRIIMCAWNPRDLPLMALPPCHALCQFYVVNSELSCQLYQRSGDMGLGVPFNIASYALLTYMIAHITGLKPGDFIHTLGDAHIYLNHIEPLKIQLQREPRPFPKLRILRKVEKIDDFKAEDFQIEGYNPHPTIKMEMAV
Bifunctional purine biosynthesis protein ATIC (Homo sapiens), sequence (P31939 whole entry, looked up): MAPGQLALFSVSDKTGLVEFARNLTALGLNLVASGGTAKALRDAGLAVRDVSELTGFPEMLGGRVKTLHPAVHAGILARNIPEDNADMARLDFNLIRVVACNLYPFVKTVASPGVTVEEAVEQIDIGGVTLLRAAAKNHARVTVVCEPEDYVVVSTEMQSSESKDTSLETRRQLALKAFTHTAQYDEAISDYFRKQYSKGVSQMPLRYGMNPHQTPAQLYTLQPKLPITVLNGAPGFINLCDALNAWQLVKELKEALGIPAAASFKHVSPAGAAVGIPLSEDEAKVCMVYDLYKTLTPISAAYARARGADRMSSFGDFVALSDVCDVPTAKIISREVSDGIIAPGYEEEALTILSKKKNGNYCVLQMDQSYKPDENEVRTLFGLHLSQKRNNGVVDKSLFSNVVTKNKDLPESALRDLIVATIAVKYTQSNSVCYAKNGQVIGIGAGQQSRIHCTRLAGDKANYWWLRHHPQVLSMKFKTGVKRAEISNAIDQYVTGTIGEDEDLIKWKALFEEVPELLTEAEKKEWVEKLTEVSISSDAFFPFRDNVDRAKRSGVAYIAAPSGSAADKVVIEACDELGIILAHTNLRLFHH

inhibition [6]: 16%
IC50 (Dihydrofolate reductase): 2 µM
IC50 (Thymidylate synthase): 470 µM
Structure (SMILES): NCCCC(NC(=O)c1ccc(NCC2CNc3nc(N)nc(O)c3C2)cc1)C(=O)O (stereo not given)
Activity (MCF7 [1]): 0.9 pM (10e6*cells)-1
Activity (MCF7 [2]): 0.6 pM (10e6*cells)-1
Activity (MCF7 [3]): 0.1 pM (10e6*cells)-1
Activity (MCF7 [4]): 4.1 pM (10e6*cells)-1
Activity (MCF7 [5]): 0 pM (10e6*cells)-1
Activity (MCF7 [7]): 1.8 pM (10e6*cells)-1
Activity (MCF7 [8]): 0.3 pM (10e6*cells)-1
Activity (MCF7 [9]): 1 pM (10e6*cells)-1
Activity (MCF7 [10]): 0.1 pM (10e6*cells)-1
Activity (MCF7 [11]): 0.2 pM (10e6*cells)-1
Activity (MCF7 [12]): 0.2 pM (10e6*cells)-1
Activity (MCF7 [13]): 3.9 pM (10e6*cells)-1
Activity (MCF7 [14]): 0.2 pM (10e6*cells)-1
Activity (MCF7 [15]): 0.6 pM (10e6*cells)-1
Activity (MCF7 [16]): 1.7 pM (10e6*cells)-1
Activity (MCF7 [17]): 0.2 pM (10e6*cells)-1
Activity (MCF7 [18]): 0 pM (10e6*cells)-1
Activity (MCF7 [19]): 0.3 pM (10e6*cells)-1

Structure (SMILES): CN(Cc1cnc2nc(N)nc(N)c2n1)c1ccc(C(=O)N[C@@H](CCC(=O)O)C(=O)O)cc1 [METHOTREXATE]
Activity (MCF7 [20]): 0.1 pM (10e6*cells)-1
Activity (MCF7 [21]): 0.1 pM (10e6*cells)-1
Activity (MCF7 [22]): 0.1 pM (10e6*cells)-1
Activity (MCF7 [23]): 0.4 pM (10e6*cells)-1
Activity (MCF7 [24]): 0.3 pM (10e6*cells)-1
Activity (MCF7 [25]): 4.1 pM (10e6*cells)-1
Activity (MCF7 [26]): 0.8 pM (10e6*cells)-1
Activity (MCF7 [27]): 1.6 pM (10e6*cells)-1
Activity (MCF7 [28]): 0.6 pM (10e6*cells)-1
